One block for each compound: values may come before it.
How the values were obtained:
[1] = target: Human immunodeficiency virus type 1 reverse transcriptase (Human immunodeficiency virus 1, UniProt Q72547); test: Inhibition of HIV-1 recombinant reverse transcriptase after 1 hr by streptavidinalkaline phosphatase reporter system
Outline: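 Highly purified recombinant HIV-1 RT with a poly(rA)/oligo(dT)15 homopolymer template. SA-ALP was added, then PNPP (1 mg/mL, pH 9.5) for 30 min at 37 °C, stopped with NaOH. IC50 is the mean of three experiments.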

[2] = Selectivity index, ratio of CC50 for human TZM-bl cells to EC50 for wild-type HIV-1 SF33; format: toxicity, cell-based; settings: read-out: Ratio CC50/EC50
Outline: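 SI is calculated as CC50 in TZM-bl cells divided by EC50 against HIV-1 SF33 infection.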

[3] = Cytotoxicity against human TZM-bl cells after 3 days by XTT assay; format: cell-based
[4] = test system: Human immunodeficiency virus 1; test: Antiviral activity against wild-type HIV-1 SF33 infected in human TZM-bl cells after 7 days by ELISA; format: functional, organism-based; settings: Human immunodeficiency virus 1, SF33, TZM-bl, 168 h
Outline: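 TZM-bl cells (4 × 10⁴/well) were infected with 200 TCID₅₀ of HIV-1 SF33 for 2 h at 37 °C. Serially diluted compounds were then added and incubation continued 7 days at 37 °C. p24 was measured by ELISA.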

Compound: O=c1[nH]c(CCc2ccccc2)cc(Oc2ccccc2)c1I
IC50 [1]: 0.29 µM | selectivity ratio [2]: 1200 | CC50 at 72 h [3]: 181 µM | EC50 [4]: 0.15 µM

Compound: CC(C)c1c(Oc2ccccc2)cc(CCc2ccccc2)[nH]c1=O
IC50 [1]: 0.089 µM | selectivity ratio [2]: 3470 | CC50 at 72 h [3]: 195 µM | EC50 [4]: 0.0563 µM

Compound: O=c1[nH]c(CCc2ccccc2)cc(Nc2ccccc2)c1I
IC50 [1]: 8.14 µM

Compound: CN(C)c1c(Sc2ccccc2)cc(CCc2ccccc2)[nH]c1=O
IC50 [1]: 15.2 µM

Compound: Cc1ccc(Sc2cc(CCc3ccccc3)[nH]c(=O)c2I)cc1
IC50 [1]: 12 µM

Compound: O=c1[nH]c(CCc2ccccc2)cc(Sc2ccccc2)c1I
IC50 [1]: 20.3 µM

Compound: CC(C)c1c(Sc2ccccc2)cc(CCc2ccccc2)[nH]c1=O
IC50 [1]: 0.093 µM | selectivity ratio [2]: 998 | CC50 at 72 h [3]: 136 µM | EC50 [4]: 0.136 µM

The next lines start with results.

IC50 [1]: 43.3 µM
Compound: O=c1[nH]c(CCc2ccccc2)cc(NC2CCCC2)c1Br

IC50 [1]: 0.42 µM | EC50 [4]: 2.71 µM
Compound: CC1CCCCC1Nc1cc(CCc2ccccc2)[nH]c(=O)c1I (stereo unspecified)
selectivity ratio [2]: 18.5 | CC50 at 72 h [3]: 50.2 µM

IC50 [1]: 16.9 µM
Compound: Cc1ccc(Sc2cc(CCc3ccccc3)[nH]c(=O)c2Br)cc1

IC50 [1]: 24 µM
Compound: O=c1[nH]c(CCc2ccccc2)cc(NC2CCCC2)c1I

IC50 [1]: 0.68 µM | EC50 [4]: 13.7 µM
Compound: CC1CCCCC1Nc1cc(CCc2ccccc2)[nH]c(=O)c1Br (stereo unspecified)
selectivity ratio [2]: 9.6 | CC50 at 72 h [3]: 131 µM

IC50 [1]: 15.2 µM
Compound: O=c1[nH]c(CCc2ccccc2)cc(NC2CCCCC2)c1I

IC50 [1]: 40.3 µM
Compound: O=c1[nH]c(CCc2ccccc2)cc(NC2CCCCC2)c1Br

IC50 [1]: 57.1 µM
Compound: O=c1[nH]c(CCc2ccccc2)cc(Sc2ccccc2)c1Br

IC50 [1]: 11.3 µM
Compound: O=c1[nH]c(CCc2ccccc2)cc(Nc2ccccc2)c1Br
